# Screening data deposited in PubChem by several laboratories.
# Statin myotox sup – suppressors of statin myotoxicity in C2C12 myotubes, primary screen, cell-based, single point, plate reader | C2C12 myotubes + simvastatin, ATP luminescence, 48 h; scaled: DMSO 0, geranylgeraniol control 100 | rescue of ATP level, % at 7.49 µM | actives 0.78% (n = 330,000);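 active = mean ATP rescue above about 67%, or every replicate alone reaching that limit, limit read from the data, passing the limit was not always enough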;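 also: myotubes were challenged with 10 µM simvastatin during compound exposure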
# Efflux pump inh – inhibitors of Candida efflux pumps in yeast, primary screen, S. cerevisiae, Nile Red, multiplex | S. cerevisiae Candida pump triplex | actives 0.44% (n = 330,000) | AID 485275, 2010 | inhibition, % at 10 µM;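 active = plate passing quality check with inhibition over a set limit, or well fluorescence over plate mean plus 4 SD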;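 also: Nile Red retained in pooled yeast measured as flow cytometry median fluorescence; 0% = buffer negative control and 100% = Enniatin B positive control; higher means more Nile Red kept so more efflux inhibition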
# Mot1-301 SUMO – yeast Mot1-301 growth rescue at high temperature, primary screen, SUMOylation pathway inhibitor project, S. cerevisiae, ATP luminescence, 38.5C. S. cerevisiae Mot1-301 growth rescue; percent above DMSO median, 100 means doubled. actives 1% (n = 320,000). growth rescue, % at 18.8 µM;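 active = every valid replicate shows activation above 250% relative to neutral control wells; inactive = the rest, any valid replicate at or below 250%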;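 also: OY570 slx delta 5 strain wells were the positive control but not used for scaling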
# Cneo AK release – Cryptococcus neoformans cell lysis inducers, primary screen, AK release luminescence, single concentration; actives 0.2% (n = 360,000); AID 651654, 2012; lysis activity, % at 15 µM; C. neoformans lysis, adenylate kinase release luminescence, 4 h; normalised: neutral wells 0, clomiphene wells 100;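 active = mean lysis activity across replicates of at least 80%, whatever share of replicates individually reach that level; inactive = mean lysis activity below 80%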
#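 Schedule: static 4 h at 37 °C with compound, 1 h detection; system: C. neoformans cells; benchmarks: Clomiphene as positive control; buffer or medium: fresh YPD medium; measure: luminescence rise reflecting yeast cell lysis; measured by: luminescent adenylate kinase detection reagent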
# Mot1 SUMO dose – growth restoration of Mot1-301 yeast on galactose, dose response, SUMO pathway inhibitor project, whole organism, S. cerevisiae, ATP luminescence, cherry-picked samples; AID 493004, 2010; 2,300 tested, under 10 active; S. cerevisiae Mot1-301 galactose growth, 24 h; -100 = growth of slx-deleted rescue strain; shares compounds with Mot1-301 SUMO; growth activity, percent, % at 42 µM;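 active = Signal drops as the depositor expects, and the fitted half-maximal dose is no more than ten times the top valid tested dose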;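 also: more negative values mean stronger growth rescue toward the control strain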
# Numbers without * were called inactive; ? = inconclusive; / = not tested or not shown; + = active, no number; [ ] = dose if it differs, or a comment. Most compounds without a hit are left out; they make up all but 1.8% or so of the library.
SMILES,Statin myotox sup,Efflux pump inh,Mot1-301 SUMO,Cneo AK release,Mot1 SUMO dose
Cc1cc(C)c(NC(=O)CCN2CCN(Cc3ccccc3)CC2)c(C)c1,/,0,465*,-4,0
CCOc1ccccc1N(C(=O)c1snc(C(N)=O)c1N)C(C(=O)NC1CCCC1)c1cccs1 (centres undefined),-12,0,41,0,/
Cc1nn(S(=O)(=O)c2cccc([N+](=O)[O-])c2)c(C)c1Br,/,0,-17,-1,/
CCN1/C(=C/c2ccc3cc(C)cc(C)c3[n+]2CC)Sc2cc(C)ccc21,-74,/,/,-3,/
COc1ccc(CCNC(=O)C(C(=O)c2ccc(F)cc2)n2ccccc2=O)cc1OC (centres undefined),/,0,18,/,/
COc1ccc2nc(NC(=O)c3cccc(S(=O)(=O)N4CCOCC4)c3)sc2c1,-22,0,102,-3,/
CCCCNS(=O)(=O)c1ccc2c(c1)oc(=O)n2CC(=O)OCC,12,0,540*,0,0
O=C(C[C@H]1CC[C@@H](NC(=O)Cc2cccnc2)[C@H](CO)O1)NCc1ccc2c(c1)OCO2,-9,/,/,-1,/
COc1cc2c(-c3ccc4cc[nH]c4c3)c(-c3ccc(C#N)cc3)oc(=O)c2cc1OC,33,0,9,-1,/
CSC[C@H]1CN(Cc2ccccc2)C(=O)[C@@H]1CC(=O)Nc1ccccc1,-4,/,/,-2,/
COc1ccc2c(CC(=O)Nc3ccccc3OC)coc2c1,4,0,-1,-1,/
CCN(CC)C(=O)Cn1c(=O)n(CCCC(=O)NCc2ccccc2)c(=O)c2sccc21,8,0,539*,/,1
C[C@H]1CN([C@@H](C)CO)C(=O)c2cccc(NC(=O)C3CCOCC3)c2O[C@H]1CN(C)Cc1ccc(-c2ccccc2)cc1,-21,/,/,2,/
COc1cc(OC)c(NS(=O)(=O)c2c(C)[nH]c(=O)[nH]c2=O)cc1Cl,3,0,-16,2,/
COc1ccc(S(=O)(=O)N(C)C[C@H]2Oc3c(NC(=O)c4cnccn4)cccc3C(=O)N([C@@H](C)CO)C[C@@H]2C)cc1,25,/,/,-3,/
O=C(CN1CCN(C(=O)c2ccccc2)CC1)Nc1ncc(Br)cc1Br,?,0,+,32,0
C/C(=N\NC(=O)c1cc(Br)ccc1O)c1cccs1,-11,0,20,-2,/
CC1(C(=O)NS(=O)(=O)c2ccc(C#N)cc2)CCN1C(=O)CCc1ccc(Cl)cc1Cl (centres undefined),8,/,/,2,/
Cc1ccc(C(=O)NCC(=O)Nc2ccc3c(c2)OCCO3)cc1,-6,0,580*,1,0[21 µM]
CCC(C)(C)n1nnnc1C(c1cccnc1)N1CCC(Cc2ccccc2)CC1 (centres undefined),/,0,594*,/,1
CC(C)(C)NC(=O)C(c1cccs1)N(Cc1cccs1)C(=O)c1ccc(CN2CCOCC2)o1 (centres undefined),/,0,+,/,0
C[C@@H]1CN([C@@H](C)CO)C(=O)c2cccc(NS(=O)(=O)c3ccc(F)cc3)c2O[C@@H]1CN(C)Cc1ccc(C(F)(F)F)cc1,5,/,/,12,/
CC1Cc2ccccc2N1C(=O)COC(=O)C1=COCCO1 (centres undefined),6,0,897,-2,/
Cc1cccc(C)c1NS(=O)(=O)c1ccc(OCCNS(C)(=O)=O)cc1,-3,0,655*,/,0
CO[C@H]1CC[C@H]2CCOc3c(C#N)cccc3C(=O)N(C)C[C@H](c3ccccc3)CC(=O)N(C)C[C@@H]1O2,7,/,/,27,/
SMILES,Statin myotox sup,Efflux pump inh,Mot1-301 SUMO,Cneo AK release,Mot1 SUMO dose
CO[C@H]1CC[C@H]2CCOc3ccc(C#N)cc3C(=O)N(C)C[C@H](OC)[C@@H](C)C(=O)N(C)C[C@@H]1O2,-4,/,/,5,/
O=C1C2CCCN2C(=S)N1C1CCCCC1 (centres undefined),-23,0,622*,-1,-1
Cc1sc(NC(=O)c2cccs2)nc1-c1ccccc1,0,-1,5,-2,/
COC(=O)CSc1ccc(S(=O)(=O)N2CCCCCC2)cc1[N+](=O)[O-],2,0,520*,2,1
COc1ccc(NC(=O)c2ccc3nc(-c4ccccc4)c(-c4ccccc4)nc3c2)c(OC)c1,/,0,1,/,/
Cc1ccc(C)c(NC(NC(=O)c2ccccn2)C(Cl)(Cl)Cl)c1 (centres undefined),/,0,982*,/,0
CC1CCCN(C(=O)C2(NC(=O)Nc3cccc(F)c3)CCCCC2)C1 (centres undefined),4,0,-13,-1,/
CS(=O)(=O)N(CC(=O)N1CCCCCC1)Cc1ccc(Cl)cc1,10,0,589*,1,0
Cc1ccc(SCC(=O)O/N=C(\N)c2cccc([N+](=O)[O-])c2)cc1,11,-1,+,5,0
Cc1ccc(-n2ncc3c(NCCCN4CCOCC4)ncnc32)c(C)c1,/,0,-8,0,/
COc1ccccc1C(=O)NC(=O)COC(=O)Cc1ccccc1[N+](=O)[O-],7,0,617*,2,-1
N#Cc1cc2c(cc1NC(=O)CCn1cnnn1)OCO2,-2,0,-17,1,/
CCC(=O)c1cc2c(cc1NC(=O)c1ccc(C)cc1)OCCO2,-40,0,-9,/,/
O=c1[nH]c(CN2CCN(CCO)CC2)nc2ccccc12,-4,0,587*,-4,0
Cn1c(CCN2CCOCC2)nc2cc(NC(=O)COc3ccccc3)ccc21,-4,0,+,-4,1
N#C[C@H]1N[C@@H](CO)[C@@H]1c1ccc(C2=CCCC2)cc1,-18,/,/,-3,/
CCN1CSC(=S)N(Cc2ccc(OC)cc2)C1,33,0,+,/,0
O=C(O)CSc1ccnc2cc(Cl)ccc12,/,0,-1,2,/
CC(C)(C)NC(=O)NC(=O)CN1CCN(S(=O)(=O)c2ccc3c(c2)OCCO3)CC1,-2,0,988*,/,-1[21 µM]
Cc1ccc(S(=O)(=O)Nc2n[nH]nc2C(=O)NC2CCCCC2)cc1,/,0,517*,/,0
O=C(c1ccc2c(=O)n(Cc3ccccc3Cl)c(=S)[nH]c2c1)N1CCOCC1,-5,0,422*,0,1
CC1(C)NC(=O)N(CC(O)COc2cccc(F)c2)C1=O (centres undefined),-13,0,15,-4,/
CN(C)CCCN(Cc1ccccc1)C(=S)Nc1ccc(F)c(Cl)c1,-4,0,608*,0,0
CC(C)(C)NC(=S)NCc1cccnc1,-1,-1,978*,-4,1
